Rows were chosen to be rich in hits. Some 3% of all compounds tested hit in one or more screens of this group.
Granule exo inh: blocks lytic granule exocytosis; TALL-104 LAMP-1 surface exposure, flow cytometry; cells stimulated with thapsigargin and PMA; actives 0.66% (n = 360,000); inhibition, % at 10 µM;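 active means inhibition above about 55%, limit read from the data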
UBC13 inh: inhibitors of human UBC13 polyubiquitin chain formation | P61088 | TR-FRET | inhibition, % at 20 µM | actives 0.47% (n = 330,000); in the data active means inhibition above about 45%, passing the limit was not always enough
Target sequence (P61088 whole entry, looked up): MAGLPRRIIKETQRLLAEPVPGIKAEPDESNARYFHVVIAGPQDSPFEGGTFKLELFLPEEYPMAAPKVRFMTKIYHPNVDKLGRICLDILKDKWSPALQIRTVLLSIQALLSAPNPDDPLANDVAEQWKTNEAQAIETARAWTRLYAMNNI
Apaf-1 inh: human Apaf-1 inhibition; O14727; reconstituted apoptosome caspase-3 activity, DEVD-Rh110 fluorescence; inhibition, % at 20 µM; actives 0.71% (n = 330,000); AID 489030; active means inhibition of at least 40% at 20 µM;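 further: plate controls were DMSO wells for no effect and DEVD-CHO caspase inhibitor wells for full effect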
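Assay system: Apoptosome proteins | Medium: pH 7.5 Hepes buffer with CHAPS, BSA, DTT | Also added: Cytochrome c and DEVD-Rh110 substrate | Times: 30 min plus 50 min, RT | Detection: Rhodamine 110 fluorescence at Ex 480/Em 540 nm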
hiPSC survival: hiPSC single-cell survival enhancement; ATPlite luminescence; 100% = ROCK inhibitor wells, 0% = DMSO; survival enhancement, % at 20 µM; actives 0.044% (n = 360,000); AID 602274; in the data active means survival enhancement above about 18%;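 further: cells exposed to compounds for 16 hours before the ATP read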
MIN6 prolif-1: MIN6 beta-cell proliferation induction | MIN6 cells proliferation, ATPlite luminescence, 48 h; cells starved in 0.2% serum; 100% = growth in 10% serum | proliferation, % at 10 µM | actives 0.29% (n = 330,000);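 active means compounds whose signal lies at least 3.5 SD above the mean of all wells on their plate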;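 further: 0% = DMSO-treated cells in low-serum medium and 100% = 10% serum control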
MPTP inh: inhibitors of mitochondrial permeability transition pore. isolated mouse mitochondria, Ca2+ swelling absorbance, 30 min. inhibition, % at 10 µM. actives 1.4% (n = 360,000). AID 602449;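 active means inhibition of 50% or more, scaled per plate between neutral and stimulator controls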;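 further: 0% = DMSO wells given calcium and 100% = 1 mM EGTA wells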
MIN6 prolif-2: MIN6 beta-cell replication induction, confirmed; shares compounds with MIN6 prolif-1; proliferation increase, % at 50 µM; 920 tested, under 10 active; MIN6 beta-cell proliferation, ATPlite luminescence, 48 h; cells kept in 0.2% serum; scaled between 0.2% and 10% serum;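 active means proliferation increase above 40% at any of the four tested concentrations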
Casp3 counter: inhibits human caspase-3 in UBC13 counter-screen; AID 488856; actives 4% (n = 1,400); inhibition, % at 20 µM; Recombinant caspase-3, Caspase-Glo 3/7 luminescence, 60 min; shares compounds with UBC13 inh;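 active means mean inhibition across replicates above about 26%, limit read from the data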;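 further: plate controls were DMSO with caspase-3 for no effect and DMSO wells lacking enzyme for full effect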
Target sequence (P42574 whole entry, looked up): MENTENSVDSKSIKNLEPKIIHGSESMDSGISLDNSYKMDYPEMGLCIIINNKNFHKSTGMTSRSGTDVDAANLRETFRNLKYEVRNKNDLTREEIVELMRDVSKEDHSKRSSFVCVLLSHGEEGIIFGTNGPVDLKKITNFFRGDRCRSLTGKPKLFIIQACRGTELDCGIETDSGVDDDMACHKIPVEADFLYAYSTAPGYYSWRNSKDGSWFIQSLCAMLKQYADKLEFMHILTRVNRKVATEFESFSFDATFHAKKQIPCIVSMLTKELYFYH
UBC13 conf: human UBC13 polyubiquitin inhibition, confirmed | shares compounds with UBC13 inh | UBC13 polyubiquitination, TR-FRET, biochemical | inhibition, % at 10 µM | actives 68% (n = 1,400) | AID 488859; in the data active means inhibition above about 45%
MPTP counter: mitochondrial membrane potential, counter-screen | shares compounds with MPTP inh | isolated mitochondria, Rhodamine 123 fluorescence | inhibition, % at 10 µM | actives 78% (n = 5,000) | AID 624504; in the data active means inhibition above about 22%;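 further: 0% = DMSO vehicle and 100% = positive control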
MPTP abs DR: dose response confirmation of mitochondrial permeability transition pore inhibitors; AID 651561; actives 58% (n = 780); isolated mitochondria swelling, absorbance; IC50, µM; shares compounds with MPTP inh; in the data active means IC50 below about 20 µM
MPTP counter DR: MPTP inhibitor counter-screen activity, dose response. isolated mitochondria counterscreen, fluorescence read-out. actives 49% (n = 780). shares compounds with MPTP inh. IC50, µM; in the data active means IC50 below about 80 µM
Exocytosis CP01: blocks lytic granule exocytosis | shares compounds with Granule exo inh | TALL-104 cells, LAMP-1 externalization, flow cytometry; stimulated with PMA plus thapsigargin | inhibition, % at 10 µM | actives 11% (n = 1,500); in the data active means inhibition above about 60%;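 further: 0% = stimulated vehicle wells and 100% = unstimulated wells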
Active calls of the source: *; x = no result given.

SMILES	Granule exo inh	UBC13 inh	Apaf-1 inh	hiPSC survival	MIN6 prolif-1	MPTP inh	MIN6 prolif-2	others
CS(=O)(=O)N1CCC(C(=O)Nc2ccc(F)cc2F)CC1	-2	-6	-3	-2	5.7*	-2	1
Cc1cc(C)c(C)c(S(=O)(=O)N2CCN(C(=O)c3cc(S(=O)(=O)N4CCOCC4)ccc3F)CC2)c1C	-1	14	13	1	-4	0	x
Cc1cc(C)c2c(N)c3ccccc3nc2n1	-2	-32	-8	8	7.5*	3	-6
O=C(OCc1ccccc1)N1CCc2ccccc21	9	0	14	0	-4	0	x
COc1ccc2[nH]c(=O)c(CN(C(=O)c3ccncc3)C(C)(C)C)cc2c1	-2	-4	0	1	13*	0	1
Cc1cccn2c(=O)c3cc(C(=O)NCCc4ccccc4)sc3nc12	92*	14	28	3	7.4*	-1	0	Exocytosis CP01=-4
COc1cc(C=Nc2cccc([N+](=O)[O-])c2C)ccc1OC(C)=O	-6	6	-2	5	6.4*	-2	0
COc1cccc(CNC2CCCc3ccccc32)c1OC (configuration not stated)	4	8	2	-1	9.1*	60*	-3	MPTP counter=5;MPTP abs DR=>100;MPTP counter DR=>80
Cc1ccccc1NC(=O)NCCc1ccc(Cl)cc1	4	3	3	-1	-4	6	x
CC(OC(=O)c1cccc(-n2cnnn2)c1)C(=O)NCc1ccccc1 (configuration not stated)	8	2	4	0	10	-1	x
COc1ccc(CCNC(=O)c2ccc(CS(=O)Cc3ccc(C)cc3)o2)cc1OC (configuration not stated)	6	-4	-6	0	0	0	x
COc1ccc([N+](=O)[O-])cc1NCc1cccc([N+](=O)[O-])c1	9	-6	13	0	-1	3	x
COc1ccc(CCNC(=O)CN2c3cccc4cccc(c34)S2(=O)=O)cc1	-4	6	12	0	13*	-2	5
COc1ccc(C2CC(c3cccc(OC)c3)n3nc(N)nc3N2)cc1 (configuration not stated)	-1	-12	2	-1	9.1*	-2	2
Cc1ccsc1C(=O)N1CCC1(C)C(=O)NS(=O)(=O)c1cccc(F)c1 (configuration not stated)	1	x	x	-1	x	0	x
COc1cc(/C=N/NS(=O)(=O)c2ccc3ccccc3c2)ccc1OCCN1CCOCC1	-3	-14	-6	-1	0.0*	-1	-5
CCOC(=O)C1(Cc2ccccc2C)CCCN(C(=O)CCn2nccc2C)C1 (configuration not stated)	-1	4	13	-2	11*	-1	-4
Cn1c(SCC(=O)c2ccccc2)nnc1C1COc2ccccc2O1 (configuration not stated)	-9	-1	-4	-1	5.6*	1	0
CCOc1ccc(NC(=O)CN(C)C(=O)c2cc(S(=O)(=O)N3CCCCC3)ccc2C)cc1OCC	8	0	3	0	12*	-2	5
Cc1ccc(OCCNC(=O)CNC(=O)c2ccc3c(c2)OCO3)cc1	-3	-3	-3	0	11*	0	-4
CCOc1ccccc1CNC(=O)CNC(=O)c1cccs1	-7	4	-1	-1	17*	2	1
CC(C)Oc1cccc(C(=O)Nc2ccccc2N2CCOCC2)c1	1	3	3	0	1	-3	x
CCCN(CC(=O)Nc1ccc(Cl)cc1Cl)C(=O)c1ccc(=O)[nH]c1	6	13	19	0	-1	2	x
CC(=O)c1ccc(S(=O)(=O)N2CCN(CCOc3ccccc3)CC2)cc1	8	-8	2	1	4	-2	x
O=C(c1ccc(Br)cc1)N(Cc1ccco1)C1CCS(=O)(=O)C1 (configuration not stated)	2	-3	5	-1	-4	-3	x
SMILES	Granule exo inh	UBC13 inh	Apaf-1 inh	hiPSC survival	MIN6 prolif-1	MPTP inh	MIN6 prolif-2	others
COc1ccc(CN2CCNC(=O)C2CC(=O)NC2CCCC2)c(C)c1C (configuration not stated)	0	4	5	1	0	-2	x
C[C@H](CO)N1C[C@H](C)[C@H](CN(C)C(=O)Nc2ccccc2)OCc2cnnn2CCCC1=O	-2	x	x	0	x	0	x
COc1ccc(CNC/C=C/c2ccccc2)cc1	5	7	4	0	7.6*	1	-6
O=C(Nc1cccc(C(F)(F)F)c1)c1cccnc1NCCO	-6	1	-6	0	-2	1	x
O=C(O)c1ccccc1SC1CC(=O)N(c2ccccc2)C1=O (configuration not stated)	-1	-4	-8	4	0	-5	x
O/N=C/c1cn(-c2ccccc2)nc1-c1ccc2c(c1)OCCO2	-1	46*	15	1	7.1*	1	-5	Casp3 counter=-2;UBC13 conf=48*
COCCNc1nc(NCc2ccccc2OC)c2sccc2n1	8	x	x	2	x	1	x
CCN(CC)S(=O)(=O)c1ccc(N2CCOCC2)c(NC(=O)c2c3c(nc4ccccc24)CCC3)c1	-1	-15	14	-3	7.6*	0	-1
O=c1ccn(-c2cccc(C(F)(F)F)c2)nc1-c1ccn(-c2ccccc2F)n1	-3	4	16	4	9.4*	-1	-6
O=C(Nc1ccc(F)cc1)Nc1nnc(Cc2ccccc2)s1	-5	-12	21	0	-4	19	x
COCCn1c(C)cc(C2=NNC(=Nc3ccc(Cl)cc3Cl)SC2)c1C	4	-3	5	-2	-4	1	x
COc1ccc(C(=O)C2CCCN(Cc3cc(Cl)ccc3O)C2)c(OC)c1 (configuration not stated)	1	-2	13	0	-5	2	x

Screening data: PubChem BioAssay, several laboratories
